TDP2 inh – TDP2 (human) inhibition, absorbance primary screen. hit rate 0.34% among 370,000. AID 720702. inhibition, % at 12.8 µM. recombinant TDP2, T5PNP hydrolysis, p-nitrophenol absorbance 415 nm. O95551;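 active means inhibition above the mean of all tested compounds plus 3 SD, set per campaign, cut at about 25% in these data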
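Material: recombinant human TDP2; quantity: TDP2 enzyme at 120 nM final; medium: Tris-HCl pH 7.5 with MgCl2; compound: single concentration, 12.8 µM nominal, with 1% DMSO; incubation: 2 h enzyme incubation at 37 °C; signal: epi absorbance; measure: percent inhibition; benchmarks: high control without enzyme, low control DMSO plus TDP2; repeats: singlicate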
GSTO1 counter – blocks human GSTO1 in RBBP9 counter-screen. P78417. recombinant GSTO1, activity-based probe fluorescence polarization. inhibition, % at 5.96 µM. hit rate 1.1% among 300,000;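 active means inhibition above the campaign mean inhibition plus 3 SD, cut at about 35% in these data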
SIAE inh – human SIAE inhibition, primary screen; Q9HAT2; SIAE FP-Rh probe binding, fluorescence polarization; inhibition, % at 9.66 µM; hit rate 0.69% among 370,000; AID 1053197;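 active means inhibition above a cutoff: mean of compounds within the control limits plus 3 SD of those, cut at about 17% in these data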
Target sequence (Q9HAT2 whole entry, looked up): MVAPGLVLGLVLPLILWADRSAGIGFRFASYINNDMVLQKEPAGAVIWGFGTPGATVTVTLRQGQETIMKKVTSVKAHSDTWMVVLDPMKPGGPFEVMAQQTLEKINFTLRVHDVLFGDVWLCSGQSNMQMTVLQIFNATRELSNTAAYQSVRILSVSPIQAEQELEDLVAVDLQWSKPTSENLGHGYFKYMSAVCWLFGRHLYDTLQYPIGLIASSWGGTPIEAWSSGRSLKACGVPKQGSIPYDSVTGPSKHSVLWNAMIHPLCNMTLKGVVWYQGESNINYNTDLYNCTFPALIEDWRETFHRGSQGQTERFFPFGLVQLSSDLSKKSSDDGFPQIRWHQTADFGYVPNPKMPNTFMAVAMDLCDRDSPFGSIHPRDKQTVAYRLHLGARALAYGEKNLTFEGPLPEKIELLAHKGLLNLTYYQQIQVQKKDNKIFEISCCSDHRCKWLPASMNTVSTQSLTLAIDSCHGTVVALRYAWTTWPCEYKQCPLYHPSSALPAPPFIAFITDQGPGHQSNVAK
Apaf1 inhib – blocks human Apaf-1 apoptosome activity. O14727. reconstituted apoptosome caspase-3 activity, DEVD-Rh110 fluorescence. inhibition, % at 20 µM. hit rate 0.71% among 330,000. AID 489030; active means inhibition of at least 40% at 20 µM
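Medium: Hepes buffer, pH 7.5 / System: biochemical Apaf-1 apoptosome reconstitution / Measured by: Rh110 fluorescence, excitation 480 nm, emission 540 nm / Times: compound with Apaf-1, dATP, procaspase-3 30 min, then 50 min reaction, room temperature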
TCR CD3 inh – blocks the human TCR-CD3 interaction. AID 651800. inhibition, % at 9.4 µM. TAMRA-labeled TCR probe fluorescence, biochemical. hit rate 0.37% among 360,000; in the data active means inhibition above about 19%;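 further: recombinant mutant TCR 2C K166C tagged with TAMRA read by polarization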
PAD4 inh – PAD4 (human) enzyme inhibition; recombinant PAD4, RCA probe fluorescence polarization; inhibition, % at 6.36 µM; hit rate 0.41% among 330,000;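 active means percent inhibition above a cutoff equal to the mean of all tested compounds plus 3 SD, cut at about 15% in these data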
PAD4 FP conf – PAD4 (human) inhibition, confirmed | shares compounds with PAD4 inh | recombinant PAD4, RCA probe fluorescence polarization | inhibition, % at 6.36 µM | hit rate 28% among 1,200 | AID 488796;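 active means mean inhibition across replicates above the hit cutoff set by the earlier primary screen, cut at about 15% in these data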;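 further: inhibitors block active-site labeling by the probe so polarization falls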
Hits are given with their value. Most compounds without a hit are left out; they make up all but 2.4% or so of the library.

Screening Cc1noc(C)c1S(=O)(=O)N1CCC(C(=O)N2CCN(C3CCCC3)CC2)CC1 returned GSTO1 counter inactive, Apaf1 inhib inactive and PAD4 inh inactive.
For CCCC(=O)Nc1ccc(Br)c(Cl)c1 the results were TDP2 inh inactive, GSTO1 counter inactive, SIAE inh inactive, Apaf1 inhib inactive, TCR CD3 inh inactive, PAD4 inh 15 and PAD4 FP conf inactive.
For COc1ccc(/C=C/C(=O)Oc2ccc(C)c(C)c2)cc1OC the results were TDP2 inh inactive, GSTO1 counter inactive, SIAE inh inactive, Apaf1 inhib inactive, TCR CD3 inh inactive and PAD4 inh inactive.
Screening CCOC(=O)c1ccc(NC(=O)CSc2nc(=O)n(CCN3CCOCC3)c3c2CCC3)cc1 returned TDP2 inh inactive, GSTO1 counter inactive, SIAE inh inactive, Apaf1 inhib inactive, TCR CD3 inh inactive, PAD4 inh 17.1 and PAD4 FP conf inactive.
Screening c1cc(CNc2ccc(N3CCOCC3)cc2)ccn1 returned TDP2 inh inactive, GSTO1 counter inactive, SIAE inh inactive, Apaf1 inhib inactive, TCR CD3 inh inactive, PAD4 inh 25 and PAD4 FP conf inactive.
Cc1nc(SCC(=O)c2ccccc2)[nH]c(=O)c1Oc1ccc(Cl)cc1 was read as TDP2 inh inactive, GSTO1 counter inactive, SIAE inh inactive, Apaf1 inhib inactive, TCR CD3 inh inactive, PAD4 inh 20.7 and PAD4 FP conf inactive.
For CC1C(=O)N(Cc2cn(CC3CCCCC3)nn2)CCS(=O)(=O)N1Cc1ccc(-c2ccc(F)nc2)cc1 (stereo not drawn) the results were TDP2 inh inactive, SIAE inh inactive and TCR CD3 inh inactive.
`Cc1ccccc1N(C(=O)c1csnn1)C(C(=O)NC(C)(C)C)c1cccs1` (stereo not drawn) gave TDP2 inh inactive, GSTO1 counter inactive, SIAE inh inactive, Apaf1 inhib inactive, TCR CD3 inh inactive and PAD4 inh inactive.
For CCCCC(=O)OCC(=O)C1(O)Cc2c(O)c3c(c(O)c2C(OC2CC(NC(=O)C(F)(F)F)C(O)C(C)O2)C1)C(=O)c1c(OC)cccc1C3=O (stereo not drawn) the results were TDP2 inh inactive, SIAE inh inactive and TCR CD3 inh inactive.
Screening CC(=O)C1=C(c2ccccc2)NC(=O)NC1c1ccc2c(c1)OCO2 (stereo not drawn) returned TDP2 inh inactive, GSTO1 counter inactive, SIAE inh inactive, Apaf1 inhib inactive, TCR CD3 inh inactive and PAD4 inh inactive.
O=C(CSc1nnc(-c2cccs2)n1Cc1ccco1)Nc1ccc(Oc2ccccc2)cc1 was read as TDP2 inh inactive and SIAE inh inactive.
COc1c(F)c(F)c(C(=O)Nc2ccc(-c3nc4ccccc4[nH]3)cc2)c(F)c1F was read as TDP2 inh inactive, GSTO1 counter inactive, SIAE inh inactive, Apaf1 inhib inactive, TCR CD3 inh inactive and PAD4 inh inactive.
`C=CCn1cccc(C(=O)Nc2ccc(Cl)cc2)c1=O` gave TDP2 inh inactive, GSTO1 counter inactive, SIAE inh inactive, Apaf1 inhib inactive, TCR CD3 inh inactive and PAD4 inh inactive.
`COc1cc(SC#N)ccc1N=Cc1c(C)[nH]n(-c2cccc3ccccc23)c1=O` gave GSTO1 counter inactive, Apaf1 inhib inactive, PAD4 inh 31 and PAD4 FP conf 46.
Nc1ccccc1O was read as Apaf1 inhib inactive, PAD4 inh 15 and PAD4 FP conf inactive.
For CN(C)c1ccc(N/C=C/C(=O)c2ccc(F)cc2)cc1 the results were GSTO1 counter 45, Apaf1 inhib inactive, PAD4 inh 31 and PAD4 FP conf inactive.
For Cc1ccc(N2C(=O)CSC23C(=O)Nc2ccccc23)cc1 (stereo not drawn) the results were TDP2 inh inactive, GSTO1 counter inactive, SIAE inh inactive, Apaf1 inhib inactive, TCR CD3 inh inactive, PAD4 inh 16.2 and PAD4 FP conf 19.3.
Screening CCn1c(CSc2nnc3ccccn23)nc2cc(C(=O)O)ccc21 returned TDP2 inh inactive, GSTO1 counter inactive, SIAE inh 53.7, Apaf1 inhib inactive, TCR CD3 inh 66.7, PAD4 inh 47.0 and PAD4 FP conf 77.4.
Screening Cc1cc2oc(=O)sc2cc1NS(=O)(=O)c1cccc2cccnc12 returned TDP2 inh inactive, GSTO1 counter inactive, SIAE inh inactive, Apaf1 inhib inactive, TCR CD3 inh inactive, PAD4 inh 33.8 and PAD4 FP conf 19.2.
